Values after ≈ are worked out from the molar mass of the structure shown.
Tests used:
Type in all cases: functional
Haemophilus influenzae = test: In Vitro antibacterial activity against H. flu DILL (Amp-R strain)
Method in brief: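 MIC by agar dilution following NCCLS recommendations. Test organism is H. influenzae DILL, an ampicillin-resistant strain carrying a β-lactamase-positive determinant.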

Staphylococcus aureus [1] = test: In Vitro antibacterial activity against Staphylococcus aureus 1775 (ermA-c strain)
Method in brief: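 Methicillin-resistant (MRSA) strain. Minimum inhibitory concentration read by agar dilution, following NCCLS recommendations.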

Staphylococcus aureus [2] = test: In Vitro antibacterial activity against Staphylococcus aureus A5177 (ermA-i strain)
Method in brief: (§1)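 MIC by agar dilution following NCCLS recommendations, against S. aureus.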

Staphylococcus aureus [3] = test: In Vitro antibacterial activity against Staphylococcus aureus ATCC 6538P (Ery-S […] strain); method in brief: as §1
Streptococcus pyogenes [4] = test: In Vitro antibacterial ativity against Streptococcus pyogenes 930 (ermB strain)
Method in brief: (§2)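 Strains with MLSB resistance encoded by ermB. MICs obtained by agar dilution as recommended by NCCLS.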

Streptococcus pneumoniae [5] = test: In Vitro antibacterial activity against Streptococcus pneumoniae ATCC 6303 (Ery-S strain)
Method in brief: (§3)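 Agar dilution method per NCCLS recommendations, with activity reported as minimum inhibitory concentration.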

Streptococcus pyogenes [6] = test: In Vitro antibacterial ativity against Streptococcus pyogenes EES61 (Ery-S strain); method in brief: as §3
Streptococcus pneumoniae [7] = test: In Vitro antibacterial activity against Streptococcus pneumoniae 5649 (mefE strain)
Method in brief: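 Efflux-resistant strain carrying mefE. MIC determined by the agar dilution method recommended by NCCLS.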

Streptococcus pneumoniae [8] = test: In Vitro antibacterial activity against Streptococcus pneumoniae 5979 (ermB strain); method in brief: as §2
Streptococcus pyogenes [9] = test: In Vitro antibacterial ativity against Streptococcus pyogenes PIU2548 (mefA strain)
Method in brief: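 Tested on a mefA-encoded efflux-resistant strain. The endpoint is the MIC by NCCLS-recommended agar dilution.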

| SMILES | MIC (Haemophilus influenzae) | MIC (Staphylococcus aureus [1]) | MIC (Staphylococcus aureus [2]) | MIC (Staphylococcus aureus [3]) | MIC (Streptococcus pyogenes [4]) | MIC (Streptococcus pneumoniae [5]) | MIC (Streptococcus pyogenes [6]) | MIC (Streptococcus pneumoniae [7]) | MIC (Streptococcus pneumoniae [8]) | MIC (Streptococcus pyogenes [9]) |
| --- | --- | --- | --- | --- | --- | --- | --- | --- | --- | --- |
| CC[C@H]1OC(=O)[C@H](C)C(=O)[C@H](C)[C@@H](O[C@@H]2O[C@H](C)C[C@H](N(C)C)[C@H]2O)[C@@](C)(OCC#CCc2cnc3ccccc3c2)C[C@@H](C)C(=O)[C@H](C)[C@H]2NC(=O)O[C@@]21C | 2 µg/mL (≈ 2.57 µM) | > 100 µg/mL | 0.1 µg/mL (≈ 0.129 µM) | 0.1 µg/mL (≈ 0.129 µM) | 16 µg/mL (≈ 20.6 µM) | < 0.004 µg/mL | 0.015 µg/mL (≈ 0.0193 µM) | 0.25 µg/mL (≈ 0.321 µM) | 2 µg/mL (≈ 2.57 µM) | 0.25 µg/mL (≈ 0.321 µM) |
| CC[C@H]1OC(=O)[C@H](C)C(=O)[C@H](C)[C@@H](O[C@@H]2O[C@H](C)C[C@H](N(C)C)[C@H]2O)[C@@](C)(OCC#CCc2ccc(-c3cccnc3)cc2)C[C@@H](C)C(=O)[C@H](C)[C@H]2NC(=O)O[C@@]21C | 4 µg/mL (≈ 4.98 µM) | > 100 µg/mL | 0.02 µg/mL (≈ 0.0249 µM) | 0.02 µg/mL (≈ 0.0249 µM) | 8 µg/mL (≈ 9.95 µM) | < 0.004 µg/mL | < 0.004 µg/mL | 0.125 µg/mL (≈ 0.155 µM) | 0.125 µg/mL (≈ 0.155 µM) | 0.125 µg/mL (≈ 0.155 µM) |
| CC[C@H]1OC(=O)[C@H](C)[C@@H](O[C@H]2C[C@@](C)(OC)[C@@H](O)[C@H](C)O2)[C@H](C)[C@@H](O[C@@H]2O[C@H](C)C[C@H](N(C)C)[C@H]2O)[C@](C)(O)C[C@@H](C)C(=O)[C@H](C)[C@@H](O)[C@]1(C)O [ERYTHROMYCIN] | 4 µg/mL (≈ 5.45 µM) | > 128 µg/mL | > 128 µg/mL | 0.5 µg/mL (≈ 0.681 µM) | > 128 µg/mL | 0.015 µg/mL (≈ 0.0204 µM) | 0.015 µg/mL (≈ 0.0204 µM) | 4 µg/mL (≈ 5.45 µM) | > 128 µg/mL | 8 µg/mL (≈ 10.9 µM) |
| CC[C@H]1OC(=O)[C@H](C)C(=O)[C@H](C)[C@@H](O[C@@H]2O[C@H](C)C[C@H](N(C)C)[C@H]2O)[C@](C)(OC)C[C@@H](C)C(=O)[C@H](C)[C@H]2N(CCCCn3cnc(-c4cccnc4)c3)C(=O)O[C@]12C [TELITHROMYCIN] | 2 µg/mL (≈ 2.46 µM) | > 100 µg/mL | 0.1 µg/mL (≈ 0.123 µM) | 0.1 µg/mL (≈ 0.123 µM) | 8 µg/mL (≈ 9.85 µM) | 0.004 µg/mL (≈ 0.00493 µM) | 0.004 µg/mL (≈ 0.00493 µM) | 0.5 µg/mL (≈ 0.616 µM) | 8 µg/mL (≈ 9.85 µM) | 2 µg/mL (≈ 2.46 µM) |
| CC[C@H]1OC(=O)[C@@](C)(F)C(=O)[C@H](C)[C@@H](O[C@@H]2O[C@H](C)C[C@H](N(C)C)[C@H]2O)[C@@](C)(OCC#CCc2ccc(-c3csnn3)cc2)C[C@@H](C)C(=O)[C@H](C)[C@H]2NC(=O)O[C@@]21C | 4 µg/mL (≈ 4.83 µM) | > 100 µg/mL | 0.05 µg/mL (≈ 0.0603 µM) | 0.05 µg/mL (≈ 0.0603 µM) | 4 µg/mL (≈ 4.83 µM) | 0.015 µg/mL (≈ 0.0181 µM) | 0.03 µg/mL (≈ 0.0362 µM) | 0.5 µg/mL (≈ 0.603 µM) | 4 µg/mL (≈ 4.83 µM) | 0.25 µg/mL (≈ 0.302 µM) |
| CC[C@H]1OC(=O)[C@H](C)C(=O)[C@H](C)[C@@H](O[C@@H]2O[C@H](C)C[C@H](N(C)C)[C@H]2O)[C@@](C)(OCC#CCc2ccc(-c3cnccn3)cc2)C[C@@H](C)C(=O)[C@H](C)[C@H]2NC(=O)O[C@@]21C | 4 µg/mL (≈ 4.97 µM) | > 100 µg/mL | 0.02 µg/mL (≈ 0.0248 µM) | 0.02 µg/mL (≈ 0.0248 µM) | 4 µg/mL (≈ 4.97 µM) | < 0.004 µg/mL | < 0.004 µg/mL | – | 0.03 µg/mL (≈ 0.0373 µM) | 0.015 µg/mL (≈ 0.0186 µM) |
| CC[C@H]1OC(=O)[C@H](C)C(=O)[C@H](C)[C@@H](O[C@@H]2O[C@H](C)C[C@H](N(C)C)[C@H]2O)[C@@](C)(OCC#CCc2ccc(-c3csnn3)cc2)C[C@@H](C)C(=O)[C@H](C)[C@H]2NC(=O)O[C@@]21C | 2 µg/mL (≈ 2.47 µM) | > 100 µg/mL | 0.1 µg/mL (≈ 0.123 µM) | 0.05 µg/mL (≈ 0.0617 µM) | 4 µg/mL (≈ 4.93 µM) | < 0.004 µg/mL | 0.03 µg/mL (≈ 0.037 µM) | 0.25 µg/mL (≈ 0.308 µM) | 8 µg/mL (≈ 9.86 µM) | 0.125 µg/mL (≈ 0.154 µM) |
| CC[C@H]1OC(=O)[C@H](C)C(=O)[C@H](C)[C@@H](O[C@@H]2O[C@H](C)C[C@H](N(C)C)[C@H]2O)[C@@](C)(OCC#CCc2ccccc2)C[C@@H](C)C(=O)[C@H](C)[C@H]2NC(=O)O[C@@]21C | 2 µg/mL (≈ 2.75 µM) | > 100 µg/mL | 0.2 µg/mL (≈ 0.275 µM) | 0.2 µg/mL (≈ 0.275 µM) | 128 µg/mL (≈ 176 µM) | 0.03 µg/mL (≈ 0.0413 µM) | 0.06 µg/mL (≈ 0.0825 µM) | 0.25 µg/mL (≈ 0.344 µM) | 16 µg/mL (≈ 22 µM) | 0.25 µg/mL (≈ 0.344 µM) |

— ChEMBL document CHEMBL1145026, “Synthesis and antibacterial activity of 6-O-arylbutynyl ketolides with improved activity against some key erythromycin-resistant pathogens” (2003)
